ChEMBL document CHEMBL4393712, “Discovery of chalcone-modified estradiol analogs as antitumour agents that Inhibit tumour angiogenesis and epithelial to mesenchymal transition” (Eur J Med Chem, 2019)
Active and inactive are the calls of the source. The rule behind the calls is not given here.

How the values were obtained:
HEK293 = test: Cytotoxicity against human HEK293 cells measured after 48 to 72 hrs by MTT assay; assay type: cell-based
Procedure, shortened: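 Cells seeded at 3 × 10^3 per well in 96-well plates, incubated overnight, then given fresh medium with a range of drug concentrations for 48 h or 72 h. MTT added (final 500 µg/mL) for 4 h, formazan dissolved in DMSO, absorbance at 570 nm; IC50 derived. Mean ± SD of 3 independent tests.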

A549 = test: Antitumour activity against human A549 cells assessed as cell growth inhibition measured after 72 hrs by SRB assay; assay type: functional, cell-based; settings: A549, 72 h
Procedure, shortened: (§1)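 Exponentially growing cells trypsinized, seeded at 5 × 10^4 cells/mL in 96-well plates, cultured overnight, then exposed to compounds for 72 h. Cells fixed with 10% TCA 1 h, stained with SRB 15 min, dye dissolved in Tris-HCl, absorbance read; 50% growth-inhibitory concentration calculated.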

SK-N-SH = test: Antitumour activity against human SK-N-SH cells assessed as cell growth inhibition measured after 72 hrs by SRB assay; assay type: functional, cell-based; procedure, shortened: as §1
ECa-109 cell line = test: Antitumour activity against human EC109 cells assessed as cell growth inhibition measured after 72 hrs by SRB assay; assay type: functional, cell-based; settings: ECa-109, 72 h; procedure, shortened: as §1
B16 = test: Antitumour activity against mouse B16 cells assessed as cell growth inhibition measured after 72 hrs by SRB assay; assay type: functional, cell-based; settings: B16, 72 h; procedure, shortened: as §1
Chorioallantoic membrane = test: Antiangiogenic activity in chicken chorioallantoic membrane assessed as reduction in neovascularization at 50 ug/ml measured after 72 hrs by CAM assay; assay type: functional; settings: Gallus gallus
Procedure, shortened: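 Fertilized chicken eggs incubated 6 days at 37 °C; shell windowed and CAM treated (compounds and controls at […] as printed; saline vehicle control). Eggs re-incubated humidified; membranes fixed and harvested after 72 h. Angiogenesis scored by counting blood vessels and imaging neovascular zones; ten eggs per group.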

MGC-803 = test: Antitumour activity against human MGC803 cells assessed as cell growth inhibition measured after 72 hrs by SRB assay; assay type: functional, cell-based; settings: MGC-803, 72 h; procedure, shortened: as §1
[1] = Solubility of the compound in water; assay type: physicochemical; settings: buffer
SMMC-7721 = test: Antitumour activity against human SMMC7721 cells assessed as cell growth inhibition measured after 72 hrs by SRB assay; assay type: functional, cell-based; settings: SMMC-7721, 72 h; procedure, shortened: as §1
K562 = test: Anticancer activity against human K562 cells measured after 48 hrs by SRB assay; assay type: functional; settings: K562, 48 h
RPMI-8226 = test: Anticancer activity against human RPMI8226 cells measured after 48 hrs by SRB assay; assay type: functional; settings: RPMI-8226, 48 h
CCRF-CEM = test: Anticancer activity against human CCRF-CEM cells measured after 48 hrs by SRB assay; assay type: functional
SR = test: Anticancer activity against human SR cells measured after 48 hrs by SRB assay; assay type: functional
MDA-MB-231 = test: Antiproliferative activity against human MDA-MB-231 cells measured after 72 hrs by MTT assay; assay type: functional, cell-based; settings: MDA-MB-231, 72 h
MCF7 = test: Antiproliferative activity against human MCF7 cells measured after 72 hrs by MTT assay; assay type: functional, cell-based; settings: MCF7, 72 h
HCT-116 = test: Antiproliferative activity against human HCT116 cells measured after 48 hrs by SRB assay; assay type: functional; settings: HCT-116, 48 h
U-251 = test: Antiproliferative activity against human U251 cells measured after 48 hrs by SRB assay; assay type: functional; settings: U-251, 48 h
MDA-MB-435 = test: Antiproliferative activity against human MDA-MB-435 cells measured after 48 hrs by SRB assay; assay type: functional; settings: MDA-MB-435, 48 h
NCI-H460 = test: Antiproliferative activity against human NCI-H460 cells measured after 48 hrs by SRB assay; assay type: functional; settings: NCI-H460, 48 h
HeLa = test: Antiproliferative activity against human HeLa cells measured after 72 hrs by MTT assay; assay type: functional, cell-based

Structure (SMILES) | IC50 (A549) [µM] | IC50 (SK-N-SH) [µM] | IC50 (B16) [µM] | IC50 (MGC-803) [µM] | solubility [1] | IC50 (SMMC-7721) [µM] | IC50 (HEK293) [µM] | IC50 (ECa-109 cell line) [µM] | also measured
CN1CCN(C(=O)COc2ccc(/C=C3\C[C@H]4[C@@H]5CC=C6CC(Cl)CC[C@]6(C)[C@H]5CC[C@]4(C)C3=O)cc2)CC1 (some centres undefined) |  |  |  |  |  |  |  |  | GI50 (K562): 2.61 µM; GI50 (RPMI-8226): 6.9 µM; GI50 (CCRF-CEM): 3.94 µM; GI50 (SR): 1.79 µM
C[C@]12CC[C@H]3[C@@H](CCC4=CC(=O)CC[C@@]43C)[C@@H]1CC[C@@H]2C(=O)/C=C/c1ccc(F)cc1 |  |  |  |  |  |  |  |  | IC50 (MDA-MB-231): 2 µM; IC50 (MCF7): 2 µM
C[C@]12CC[C@@H]3c4cc(C(=O)/C=C/c5ccc(Cl)cc5)c(O)cc4CC[C@H]3[C@@H]1CC[C@@H]2O | 12.1 | 15 | 15.3 | 15.7 |  | 44.9 |  | 14 | 
C[C@]12CC[C@@H]3c4cc(C(=O)/C=C/c5cccc(Cl)c5)c(O)cc4CC[C@H]3[C@@H]1CC[C@@H]2O | 10.9 | 10.3 | 12.4 | 8 |  | 6.3 |  | 8.5 | 
C=C1CC[C@H]2[C@@H]3CCc4cc(O)c(/C=C/C(=O)c5cc(OC)c(OC)c(OC)c5)cc4[C@H]3CC[C@]12C |  |  |  |  |  |  |  |  | GI50 (HCT-116): 1.6 µM; GI50 (U-251): 1.4 µM; GI50 (MDA-MB-435): 1.6 µM; GI50 (NCI-H460): 2.6 µM
COc1ccc(/C=C/C(=O)c2cc3c(cc2O)CC[C@@H]2[C@@H]3CC[C@]3(C)[C@@H](O)CC[C@@H]23)cc1 | 8.6 | 18.9 | 17.4 | 12.2 |  | 16.1 |  | 18.2 | 
C[C@]12CC[C@@H]3c4ccc(O)cc4CC[C@H]3[C@@H]1C/C(=N\O)C2=O |  |  |  |  |  |  |  |  | IC50 (HeLa): 4.41 µM
C[C@]12CC[C@@H]3c4cc(C(=O)/C=C/c5ccc(Cl)cc5Cl)c(O)cc4CC[C@H]3[C@@H]1CC[C@@H]2O | 13.7 | 22.7 | 13.1 | 12.5 |  | 14.5 |  | 19.4 | 
C[C@]12CC[C@@H]3c4cc(C(=O)/C=C/c5ccc(OCc6ccccc6)cc5)c(O)cc4CC[C@H]3[C@@H]1CC[C@@H]2O | 52.6 | > 128 | > 128 | > 128 | Soluble | > 128 | > 100 | > 128 | inhibition (Chorioallantoic membrane): Active
COc1cccc(/C=C/C(=O)c2cc3c(cc2O)CC[C@@H]2[C@@H]3CC[C@]3(C)[C@@H](O)CC[C@@H]23)c1 | 5.5 | 4.5 | 8.9 | 4 | Soluble | 26.1 | 13.1 | 5.6 | inhibition (Chorioallantoic membrane): Active
COc1ccccc1/C=C/C(=O)c1cc2c(cc1O)CC[C@@H]1[C@@H]2CC[C@]2(C)[C@@H](O)CC[C@@H]12 | 5.9 | 22.2 | 16.5 | 9.8 |  | 0.6 |  | 26.5 | 
C[C@]12CC[C@@H]3c4cc(C(=O)/C=C/c5ccccc5Cl)c(O)cc4CC[C@H]3[C@@H]1CC[C@@H]2O | 15.5 | 16.4 | 15.9 | 8.3 |  | 11.3 |  | 13.2 | 

The next lines start with results.

IC50 (A549) [µM] | IC50 (SK-N-SH) [µM] | IC50 (B16) [µM] | IC50 (MGC-803) [µM] | solubility [1] | IC50 (SMMC-7721) [µM] | Structure (SMILES) | IC50 (HEK293) [µM] | IC50 (ECa-109 cell line) [µM] | also measured
39.4 | 42 | 2.6 | 14.1 | Soluble | 0.1 | COc1cc2c(cc1O)CC[C@@H]1[C@@H]2CC[C@]2(C)C(=O)/C(=C/c3ccc(Br)cc3)C[C@@H]12 | 48.9 | 17.6 | inhibition (Chorioallantoic membrane): Active
53 | 20.1 | 6 | 20.5 |  | 20.8 | COc1cc2c(cc1O)CC[C@@H]1[C@@H]2CC[C@]2(C)C(=O)/C(=C/c3ccc(C)cc3)C[C@@H]12 |  | 22.5 | 
20.4 | 18.2 | 12.7 | 18.3 | Soluble | 8.6 | COc1cc2c(cc1O)CC[C@@H]1[C@@H]2CC[C@]2(C)C(=O)/C(=C/c3cccc(OC)c3OC)C[C@@H]12 | 51 | 10.5 | 
19.4 | 22.4 | 17.8 | 17.7 |  | 17.2 | COc1cc2c(cc1O)CC[C@@H]1[C@@H]2CC[C@]2(C)C(=O)/C(=C/c3ccccc3)C[C@@H]12 |  | 22.8 | 
25.3 | 27 | 16.8 | 13.5 | Soluble | 8.2 | COc1cc2c(cc1O)CC[C@@H]1[C@@H]2CC[C@]2(C)C(=O)/C(=C/c3ccc(F)cc3)C[C@@H]12 | 87.8 | 19.9 | inhibition (Chorioallantoic membrane): Active
15 | 8 | 14.2 | 10.7 |  | 5.1 | COc1cc2c(cc1O)CC[C@@H]1[C@@H]2CC[C@]2(C)C(=O)/C(=C/c3cc(F)cc(F)c3)C[C@@H]12 |  | 16.2 | 
22.6 | 21 | 10.1 | 12.3 | Soluble | 16.9 | COc1cc2c(cc1O)CC[C@@H]1[C@@H]2CC[C@]2(C)C(=O)/C(=C/c3cccc(Cl)c3)C[C@@H]12 | 77.1 | 24.3 | inhibition (Chorioallantoic membrane): Active
14.5 | 14.3 | 18.8 | 18.7 |  | 2.8 | COc1cc2c(cc1O)CC[C@@H]1[C@@H]2CC[C@]2(C)C(=O)/C(=C/c3cc(OC)c(OC)c(OC)c3)C[C@@H]12 |  | 13.9 | 
5.9 | 20.5 | 7.7 | 10.5 |  | 37.3 | COc1cc2c(cc1O)CC[C@@H]1[C@@H]2CC[C@]2(C)C(=O)/C(=C/c3ccc(S(C)(=O)=O)cc3)C[C@@H]12 | > 100 | 18.2 | 
21.2 | 24.5 | 6.7 | 12.7 | Soluble | 8.1 | COc1cc2c(cc1O)CC[C@@H]1[C@@H]2CC[C@]2(C)C(=O)/C(=C/c3cccc([N+](=O)[O-])c3)C[C@@H]12 |  | 23.3 | 
15.5 | 17.8 | 16.5 | 15.8 |  | 1.7 | COc1cc2c(cc1O)CC[C@@H]1[C@@H]2CC[C@]2(C)C(=O)/C(=C/c3ccc(Cl)cc3Cl)C[C@@H]12 |  | 15.3 | 
